Results: ChEMBL document CHEMBL2311390, “Synthesis and preliminary evaluation of pharmacological properties of some piperazine derivatives of xanthone” (Bioorg Med Chem, 2013)
pKi: −log10 of the molar value.

Columns and labels:
Rattus norvegicus [1] = experiment: Hypotensive activity in normotensive Wistar rat assessed as reduction of diastolic blood pressure at 2.5 mg/kg, iv after 10 mins; format: functional, Artery
In short: (§1)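 Male normotensive Wistar rats (170–350 g) were anaesthetised with thiopental 75 mg/kg ip. The right carotid artery was cannulated with heparin-saline tubing for pressure recording. After a 5 min stabilisation, compound was injected into a caudal vein at 1 mL/kg. Systolic and diastolic pressure were followed up to 60 min. Data are means ± SEM of 5–6 animals, compared by one-way ANOVA.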

Rattus norvegicus [2] = experiment: Hypotensive activity in normotensive Wistar rat assessed as reduction of systolic blood pressure at 2.5 mg/kg, iv after 10 mins; format: functional, Artery; in short: as §1
Rattus norvegicus [3] = experiment: Hypotensive activity in normotensive Wistar rat assessed as reduction of diastolic blood pressure at 2.5 mg/kg, iv after 60 mins; format: functional, Artery; in short: as §1
Rattus norvegicus [4] = experiment: Hypotensive activity in normotensive Wistar rat assessed as reduction of systolic blood pressure at 2.5 mg/kg, iv after 30 mins; format: functional, Artery; in short: as §1
Rattus norvegicus [5] = experiment: Hypotensive activity in normotensive Wistar rat assessed as reduction of diastolic blood pressure at 2.5 mg/kg, iv after 20 mins; format: functional, Artery; in short: as §1
Rattus norvegicus [6] = experiment: Hypotensive activity in normotensive Wistar rat assessed as reduction of systolic blood pressure at 2.5 mg/kg, iv after 20 mins; format: functional, Artery; in short: as §1
Rattus norvegicus [7] = experiment: Hypotensive activity in normotensive Wistar rat assessed as reduction of systolic blood pressure at 2.5 mg/kg, iv after 5 mins; format: functional, Artery; in short: as §1
Rattus norvegicus [8] = experiment: Hypotensive activity in normotensive Wistar rat assessed as reduction of systolic blood pressure at 2.5 mg/kg, iv after 60 mins; format: functional, Artery; in short: as §1
Rattus norvegicus [9] = experiment: Hypotensive activity in normotensive Wistar rat assessed as reduction of diastolic blood pressure at 2.5 mg/kg, iv after 30 mins; format: functional, Artery; in short: as §1
Rattus norvegicus [10] = experiment: Hypotensive activity in normotensive Wistar rat assessed as reduction of diastolic blood pressure at 2.5 mg/kg, iv after 5 mins; format: functional, Artery; in short: as §1
[11] = Displacement of [3H]CGP-12177 from beta1-adrenergic receptor in rat cerebral cortex by liquid scintillation counting; format: tissue-based
In short: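 Rat cerebral cortex was homogenised in ice-cold 50 mM Tris-HCl pH 7.6 and spun at 20,000 g for 20 min at 0–4 °C, then washed once. Radioligands: [3H]prazosin 0.2 nM for α1, [3H]clonidine 2 nM for α2, [3H]CGP-12177 0.2 nM for β1. Test compounds were run at 7–8 concentrations from 10^-11 to 10^-4 M. Nonspecific binding was defined with phentolamine (α1), clonidine (α2) or propranolol (β1). Counting was by liquid scintillation, in duplicate. Ki was derived by Cheng–Prusoff from 2–3 experiments.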

Rattus norvegicus [12] = experiment: Antiarrhythmic activity in iv dosed Wistar rat adrenaline-induced arrhythmia model assessed as reduction of heart-rhythm disturbance administered 15 mins adrenaline-challenge; format: functional; conditions: 0.25 h
In short: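 Anaesthetised male Wistar rats (thiopental 75 mg/kg ip). Test compound iv at 1 mL/kg, given 15 min before adrenaline 20 µg/kg iv. Activity means no premature beats and inhibition of arrhythmia, judged against a control group. There were three dose groups of six rats. ED50 with confidence limits was calculated by the Litchfield–Wilcoxon method.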

Rattus norvegicus [13] = experiment: Cardiotoxicity in Wistar rat assessed as PQ interval at 2.5 mg/kg, iv after 10 mins by ECG analysis; format: toxicity, organism-based; set-up: dose 2.5 mg/kg, route intravenous; conditions: in vivo
Rattus norvegicus [14] = experiment: Cardiotoxicity in Wistar rat assessed as QT interval at 2.5 mg/kg, iv after 10 mins by ECG analysis; format: toxicity, organism-based; set-up: dose 2.5 mg/kg, route intravenous; conditions: in vivo
Rattus norvegicus [15] = experiment: Cardiotoxicity in Wistar rat assessed as hear beats per min at 2.5 mg/kg, iv after 5 mins by ECG analysis; format: toxicity, organism-based; set-up: dose 2.5 mg/kg, route intravenous; conditions: in vivo
In short: (§2)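 Male normotensive Wistar rats (170–350 g, groups of six) were anaesthetised. Compound was given iv at 1 mL/kg. ECG was recorded just before dosing and at 1, 5 and 15 min after, and PQ, QRS and QT intervals and heart rate were read. Groups were compared by one-way ANOVA.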

Rattus norvegicus [16] = experiment: Hypotensive activity in normotensive Wistar rat assessed as reduction of systolic blood pressure at 0.31 mg/kg, iv after 10 mins; format: functional, Artery
In short: (§3)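 Male normotensive Wistar rats (170–350 g) anaesthetised with thiopental 75 mg/kg ip; right carotid artery cannulated with heparinised saline-filled polyethylene tubing for pressure recording. After a 5 min stabilisation, compound given into the caudal vein at 1 mL/kg. Systolic pressure is recorded at 0, 5, 10, 20, 30 and 60 min, and the data are reported as mean ± SEM of five to six animals, with one-way ANOVA.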

Rattus norvegicus [17] = experiment: Hypotensive activity in normotensive Wistar rat assessed as reduction of diastolic blood pressure at 0.31 mg/kg, iv after 10 mins; format: functional, Artery
In short: (§4)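 Male normotensive Wistar rats were anaesthetised with thiopental 75 mg/kg ip. The right carotid artery was cannulated with heparinised saline for pressure recording. After 5 min of stabilisation, compound was injected into the tail vein at 1 mL/kg. Systolic and diastolic pressure were followed up to 60 min. Data are means ± SEM of 5–6 rats, analysed by one-way ANOVA.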

Rattus norvegicus [18] = experiment: Cardiotoxicity in Wistar rat assessed as hear beats per min at 2.5 mg/kg, iv after 15 mins by ECG analysis; format: toxicity, organism-based; set-up: dose 2.5 mg/kg, route intravenous; conditions: in vivo, 0.25 h; in short: as §2
Rattus norvegicus [19] = experiment: Hypotensive activity in normotensive Wistar rat assessed as reduction of systolic blood pressure at 0.31 mg/kg, iv after 30 mins; format: functional, Artery; in short: as §3
Rattus norvegicus [20] = experiment: Hypotensive activity in normotensive Wistar rat assessed as reduction of diastolic blood pressure at 0.16 mg/kg, iv after 5 mins; format: functional, Artery; in short: as §4
Rattus norvegicus [21] = experiment: Cardiotoxicity in Wistar rat assessed as QRS interval at 2.5 mg/kg, iv after 5 mins by ECG analysis; format: toxicity, organism-based; set-up: dose 2.5 mg/kg, route intravenous; conditions: in vivo; in short: as §2
Rattus norvegicus [22] = experiment: Cardiotoxicity in Wistar rat assessed as PQ interval at 2.5 mg/kg, iv after 5 mins by ECG analysis; format: toxicity, organism-based; set-up: dose 2.5 mg/kg, route intravenous; conditions: in vivo; in short: as §2
Rattus norvegicus [23] = experiment: Cardiotoxicity in Wistar rat assessed as QRS interval at 2.5 mg/kg, iv after 10 mins by ECG analysis; format: toxicity, organism-based; set-up: dose 2.5 mg/kg, route intravenous; conditions: in vivo
Rattus norvegicus [24] = experiment: Cardiotoxicity in Wistar rat assessed as hear beats per min at 2.5 mg/kg, iv after 10 mins by ECG analysis; format: toxicity, organism-based; set-up: dose 2.5 mg/kg, route intravenous; conditions: in vivo
Rattus norvegicus [25] = experiment: Cardiotoxicity in Wistar rat assessed as PQ interval at 2.5 mg/kg, iv after 15 mins by ECG analysis; format: toxicity, organism-based; set-up: dose 2.5 mg/kg, route intravenous; conditions: in vivo, 0.25 h; in short: as §2
Rattus norvegicus [26] = experiment: Cardiotoxicity in Wistar rat assessed as QRS interval at 2.5 mg/kg, iv after 15 mins by ECG analysis; format: toxicity, organism-based; set-up: dose 2.5 mg/kg, route intravenous; conditions: in vivo, 0.25 h; in short: as §2
Rattus norvegicus [27] = experiment: Cardiotoxicity in Wistar rat assessed as QT interval at 2.5 mg/kg, iv after 15 mins by ECG analysis; format: toxicity, organism-based; set-up: dose 2.5 mg/kg, route intravenous; conditions: in vivo, 0.25 h; in short: as §2
Rattus norvegicus [28] = experiment: Cardiotoxicity in Wistar rat assessed as QT interval at 2.5 mg/kg, iv after 5 mins by ECG analysis; format: toxicity, organism-based; set-up: dose 2.5 mg/kg, route intravenous; conditions: in vivo; in short: as §2
Rattus norvegicus [29] = experiment: Hypotensive activity in normotensive Wistar rat assessed as reduction of diastolic blood pressure at 1.25 mg/kg, iv after 30 mins; format: functional, Artery; in short: as §4
Rattus norvegicus [30] = experiment: Hypotensive activity in normotensive Wistar rat assessed as reduction of diastolic blood pressure at 1.25 mg/kg, iv after 5 mins; format: functional, Artery; in short: as §4
Rattus norvegicus [31] = experiment: Cardiotoxicity in Wistar rat assessed as QT interval at 5 mg/kg, iv after 5 mins by ECG analysis; format: toxicity, organism-based; set-up: dose 5 mg/kg, route intravenous; conditions: in vivo
In short: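 Male normotensive Wistar rats, 170–350 g, six per group. Compound given iv at a constant volume of 1 mL/kg. ECG was recorded just before dosing and at 1, 5 and 15 min after. PQ, QRS and QT intervals and heart rate were read from the trace. Groups were compared by one-way ANOVA.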

SMILES	Activity (Rattus norvegicus [1])	Activity (Rattus norvegicus [2])	Activity (Rattus norvegicus [3])	Activity (Rattus norvegicus [4])	Activity (Rattus norvegicus [5])	Activity (Rattus norvegicus [6])	Activity (Rattus norvegicus [7])	Activity (Rattus norvegicus [8])	Activity (Rattus norvegicus [9])	Activity (Rattus norvegicus [10])	pKi [11]	ED50 (Rattus norvegicus [12])	Activity (Rattus norvegicus [13])	Activity (Rattus norvegicus [14])	Activity (Rattus norvegicus [15])	Activity (Rattus norvegicus [18])	Activity (Rattus norvegicus [21])	Activity (Rattus norvegicus [22])	Activity (Rattus norvegicus [23])	Activity (Rattus norvegicus [24])	other results
Cl.Cl.Cl.O=c1c2ccc(Cl)cc2oc2c(OCC(O)CN3CCN(Cc4ccccc4)CC3)cccc12 (racemic)	132.2 mmHg	149.5 mmHg	134.2 mmHg	152.2 mmHg	134.5 mmHg	152.5 mmHg	147.2 mmHg	151.2 mmHg	134.2 mmHg	128.7 mmHg											
COc1ccccc1N1CCN(CC(O)COc2cccc3c(=O)c4ccccc4oc23)CC1.Cl (racemic)											5.12	0.88 mg/kg	43.3 ms	68.2 ms	341.2 bpm	303.3 bpm	19.6 ms	44.3 ms	19.8 ms	315.2 bpm	Activity (Rattus norvegicus [16]): 121.8 mmHg; Activity (Rattus norvegicus [17]): 103 mmHg; Activity (Rattus norvegicus [19]): 118.6 mmHg; Activity (Rattus norvegicus [20]): 109.2 mmHg; Activity (Rattus norvegicus [25]): 42.8 ms; Activity (Rattus norvegicus [26]): 20.2 ms; Activity (Rattus norvegicus [27]): 68.4 ms; Activity (Rattus norvegicus [28]): 69.7 ms
Cl.Cl.Cl.O=c1c2ccc(Cl)cc2oc2c(OCC(O)CN3CCN(CCOc4ccccc4)CC3)cccc12 (racemic)																					Activity (Rattus norvegicus [29]): 100.6 mmHg; Activity (Rattus norvegicus [30]): 102.6 mmHg
Cl.Cl.Cl.O=c1c2ccc(Cl)cc2oc2c(OCC(O)CN3CCN(C/C=C/c4ccccc4)CC3)cccc12 (racemic)	110.6 mmHg	133 mmHg	108.6 mmHg	129.8 mmHg	110.4 mmHg	130.8 mmHg	125 mmHg	126.8 mmHg	110.8 mmHg	103.2 mmHg	4.37										Activity (Rattus norvegicus [31]): 73.6 ms
COc1ccccc1N1CCN(CC(COc2cccc3c(=O)c4ccccc4oc23)OC(C)=O)CC1.Cl (racemic)											4.95	0.87 mg/kg	48 ms	60 ms	375 bpm	366.3 bpm	19 ms	48 ms	19 ms	369 bpm	Activity (Rattus norvegicus [29]): 90.8 mmHg; Activity (Rattus norvegicus [30]): 92.8 mmHg; Activity (Rattus norvegicus [25]): 48 ms; Activity (Rattus norvegicus [26]): 19 ms; Activity (Rattus norvegicus [27]): 60 ms; Activity (Rattus norvegicus [28]): 61.8 ms
Cl.Cl.O=c1c2ccccc2oc2c(OCC(O)CN3CCN(C/C=C/c4ccccc4)CC3)cccc12 (racemic)	117.2 mmHg	144.2 mmHg	105 mmHg	132.6 mmHg	114 mmHg	139.8 mmHg	144.2 mmHg	125.6 mmHg	110.8 mmHg	118.4 mmHg	5.28										Activity (Rattus norvegicus [31]): 76.4 ms
COc1ccccc1N1CCN(CCCOc2cccc3c(=O)c4ccccc4oc23)CC1.Cl											5.49	0.69 mg/kg	43.2 ms	69.8 ms	314.4 bpm	295.7 bpm	20.4 ms	43 ms	20.6 ms	306.7 bpm	Activity (Rattus norvegicus [16]): 122.8 mmHg; Activity (Rattus norvegicus [17]): 107.7 mmHg; Activity (Rattus norvegicus [19]): 119.5 mmHg; Activity (Rattus norvegicus [20]): 97 mmHg; Activity (Rattus norvegicus [25]): 43.5 ms; Activity (Rattus norvegicus [26]): 20.3 ms; Activity (Rattus norvegicus [27]): 71.8 ms; Activity (Rattus norvegicus [28]): 70 ms
